KCNQ1 pot – potentiators or activators of human KCNQ1 potassium channel | CHO-K1 KCNQ1, thallium flux FluxOR fluorescence; hits give high values | AID 2648 | hit rate 0.35% among 310,000 | P51787 | B-score at 10 µM;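 active = fluorescence ratio B-score, a plate-corrected score, at least three library SD, with initial intensity B-score within 5 SD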
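Material: CHO-K1 cells stably expressing KCNQ1. Medium: assay buffer for compound exposure, DMSO matched across wells. Reagent: K+/Tl+ depolarizing stimulus. Compound dosing: single-concentration screen. Times: 37 °C overnight plating, 90-min dark dye load, 20-min compound pretreatment. Technique: FluxOR Tl+ flux fluorescence.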
Kir21 inh – blocks the mouse Kir2.1 inward-rectifier potassium channel; P35561; HEK293-Kir2.1, FluxOR thallium flux fluorescence; hits give low values; B-score at 10 µM; hit rate 0.85% among 310,000;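 active = fluorescence ratio B-score at or below minus 3 SD of library scores, with starting-brightness B-score within 2 SD, cut at about -4.2 in these data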;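 note: channel flux triggered by added potassium and thallium sulfate stimulus; B-score of peak minus minimum fluorescence over baseline after thallium stimulus; more negative B-score means stronger Kir2.1 block with less thallium influx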
Target sequence (P35561 whole entry, looked up): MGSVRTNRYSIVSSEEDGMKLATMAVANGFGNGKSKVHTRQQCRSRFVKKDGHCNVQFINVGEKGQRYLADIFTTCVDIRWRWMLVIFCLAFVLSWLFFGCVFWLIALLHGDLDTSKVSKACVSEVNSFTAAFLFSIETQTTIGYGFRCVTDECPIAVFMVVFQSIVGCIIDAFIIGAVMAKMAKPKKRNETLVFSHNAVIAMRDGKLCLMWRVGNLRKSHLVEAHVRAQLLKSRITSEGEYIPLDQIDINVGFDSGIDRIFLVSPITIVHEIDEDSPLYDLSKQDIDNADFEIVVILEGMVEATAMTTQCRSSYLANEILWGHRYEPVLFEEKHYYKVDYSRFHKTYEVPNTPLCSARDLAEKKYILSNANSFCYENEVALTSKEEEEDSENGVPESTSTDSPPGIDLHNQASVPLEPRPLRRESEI
KCNK3 inh – human KCNK3 channel inhibition, primary screen; O14649; AID 602410; CHO-KCNK3 thallium flux, FluxOR fluorescence; hits give low values; hit rate 0.84% among 340,000; B-score at 10 µM;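 active = B-score under library mean minus 4 SD, starting fluorescence ratio at most library mean plus 5 SD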;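 note: more negative B-score means stronger inhibition of thallium flux through KCNK3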
hERG protect – shields human hERG channel from block by proarrhythmic agents; activation (rescue from dofetilide block), less the hit threshold, % at 10 µM; Q12809; CHO-hERG, FluxOR thallium flux, dofetilide IC70 present; AID 1511; hit rate 0.51% among 310,000;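 active = activation above the mean of controls blocked by dofetilide plus 5 SD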;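 note: thallium influx through hERG after potassium depolarization seen as dye fluorescence rise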
KCNK9 block – inhibitors of human KCNK9 two-pore domain potassium channel | hit rate 1.2% among 310,000 | B-score at 10 µM | HEK293 KCNK9, FluxOR thallium flux fluorescence; hits give low values | Q9NPC2;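 active = ratio B-score over 3 SD below the library mean, with starting fluorescence within 5 SD of its mean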;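 note: negative B-score means less thallium flux so channel inhibition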
KCNQ1 block – blocks the human KCNQ1 potassium channel; CHO-K1 KCNQ1, FluxOR thallium flux fluorescence; hits give high values; B-score at 10 µM; hit rate 1.3% among 310,000; AID 2642;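 active = compounds whose thallium flux B-score, printed positive for inhibition, exceeds three library SD while starting fluorescence stays within three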;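 note: channel opened by potassium depolarization with thallium stimulus after 20 min compound exposure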
KCNK3 confirm – human KCNK3 channel inhibition, confirmation assay | ratio percent of control, % at 10 µM | hit rate 99% among 2,400 | shares compounds with KCNK3 inh | CHO-KCNK3 thallium flux, FluxOR fluorescence; 0% buffer, 100% carvedilol maximal block;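 active = ratio percent of control, averaged over triplicates, above buffer control mean plus 5 SD, cut at about 64% in these data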;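 note: ratio is the fluorescence rise from min to max over baseline after thallium stimulus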
KCNK3 noninduced – KCNK3 inhibitor counter-screen hit in non-induced cells; shares compounds with KCNK3 inh; non-induced KCNK3 parental cells, FluxOR thallium flux; hits give low values; thallium flux ratio (lower = more inhibition) at 10 µM; hit rate 40% among 2,400; AID 651747;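 active = thallium flux ratio, averaged over three wells, more than 5 SD below the buffer control mean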;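 note: host cells are CHO cells without KCNK3 induction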
Numbers stand for hits; – = inactive; · = no result given. Shown are actives, neighbours in structure and some others; about 3.7% of the full set was active somewhere.

SMILES	KCNQ1 pot	Kir21 inh	KCNK3 inh	hERG protect	KCNK9 block	KCNQ1 block	KCNK3 confirm	KCNK3 noninduced
Cc1cc(=O)[nH]c(N2CCCCC2)n1	·	·	–	·	·	·	·	·
Cc1cc2oc(C(=O)Nc3ccc(S(N)(=O)=O)cc3)c(C)c2cc1Cl	–	–	–	–	–	–	·	·
Cc1cc(C)cc(C(=O)N2CCCCC2)c1	·	·	–	·	·	·	·	·
COc1ccc(NC(=O)C2CC(c3ccccc3O)=NO2)cc1OC (stereo not drawn)	–	–	–	–	–	–	·	·
COc1ccc(NC(C)=[N+](C)CCNS(=O)(=O)c2ccc(Cl)cc2)cc1	–	–	–	–	–	–	·	·
Cc1ccc(NC(=S)N(CCN2CCOCC2)Cc2cc3cc4c(cc3[nH]c2=O)OCCO4)cc1	–	–	-8.93	–	–	–	98.3	–
CCOc1cc(CNc2ccccc2)cc(Br)c1OCc1ccc(F)cc1	–	–	-8.76	–	–	–	84.3	0.159
Cc1ccc(NC(=O)c2c(C(F)(F)F)nn(C)c2SCc2ccc(Cl)cc2)cc1C	–	–	-10	–	–	–	110	0.16
COc1ccc(OC)c(NC(=O)CCn2ccnc2)c1	–	–	–	–	–	–	·	·
Cc1ccc(-c2csc3ncnc(N4CCN(Cc5ccccc5)CC4)c23)cc1	–	–	-11	–	–	–	119	–
CCn1c(=NC(=O)c2cccc(N3C(=O)CCC3=O)c2)sc2c(C)ccc(OC)c21	–	–	-9.4	–	–	–	106.3	–
Cc1ccc(NC(=O)c2cc(C)nc3ccccc23)c(C)c1	–	–	–	–	–	–	·	·
Cc1ccc(N=c2oc3cc(O)ccc3cc2C(N)=O)cc1	–	–	–	–	–	–	·	·
c1ccc(CCNc2ncnc3scc(C4COc5ccccc5O4)c23)cc1 (stereo not drawn)	–	–	-9.1	–	–	–	127	0.12
O=C(Cc1ccsc1)N1CCc2c([nH]c3ccccc23)C1c1ccccn1 (stereo not drawn)	–	–	–	–	–	–	·	·
Clc1cccc(OCc2nnc(-c3ccccc3Br)o2)c1	–	–	-11	–	–	–	105	–
CC(=O)Nc1ccc(SCC(=O)c2cc(C)n(Cc3cccs3)c2C)cc1	–	–	–	–	–	–	·	·
CCn1c(=O)c(C(=O)CN(C)CC(=O)Nc2ccccc2Br)c(N)n(Cc2ccccc2)c1=O	·	·	–	·	·	·	·	·
CCOc1cc(C(=S)N2CCOCC2)ccc1OC(=O)c1cccc(C)c1	–	–	-9.1	–	–	–	114	–
COc1cccc2cc(CC(=O)c3ccc(C)c(C)c3)c(=O)oc12	–	–	–	–	–	–	·	·
COc1ccc(C(=O)c2c3ccc(OC)cc3[n+]([O-])n2Cc2ccc(C(N)=O)cc2)cc1	·	·	–	·	·	·	·	·
O=C(COc1ccccc1)OCC(=O)c1ccc(S(=O)(=O)N2CCCCC2)cc1	·	·	–	·	·	·	·	·
CCOC1C(=O)NC(=O)N1Cc1ccccc1 (stereo not drawn)	–	–	-9.3	–	–	–	81	–
Cc1ccc(OCCn2cc(C#N)c3ccccc32)cc1	–	–	-9.5	–	–	–	101	0.15
N#Cc1ccc(/C=C\c2nccc3c2[nH]c2ccccc23)cc1	–	–	-10	–	–	–	116	0.16
SMILES	KCNQ1 pot	Kir21 inh	KCNK3 inh	hERG protect	KCNK9 block	KCNQ1 block	KCNK3 confirm	KCNK3 noninduced
O=C(Cc1cccc(NC(=O)C2CCCN(C(=O)C3CCCC3)C2)c1)Nc1ccc(C(=O)N2CCOCC2)cc1 (stereo not drawn)	·	·	–	·	·	·	·	·
C=C(C)CSc1nc(N)cc(=O)[nH]1	–	–	-21.1	–	–	–	67.0	–
O=C(Nc1cccc(Cl)c1N1CCOCC1)c1cccs1	–	–	–	–	–	–	·	·
O=C(O)c1cc2c(ccc3ccccc32)o1	–	–	–	–	–	–	·	·
O=C(/C=C/c1ccc(F)cc1)NCC1(c2ccccc2)CCOCC1	–	–	–	–	–	–	·	·
CCOC(=O)N1CCC2(CC1)CC(=O)c1c(ccc3oc(C(=O)O)c(C)c13)O2	–	–	-15	–	–	–	–	–
O=C(NC1CCS(=O)(=O)C1)c1cccs1 (stereo not drawn)	–	–	–	–	–	–	·	·
CN(CC(=O)Nc1cccc(F)c1)CC(=O)Nc1ccccc1[N+](=O)[O-]	–	–	–	–	–	–	·	·
Nn1c(COc2cccc(Br)c2)nnc1SCC(=O)NCC1CCCO1 (stereo not drawn)	·	·	–	·	·	·	·	·
Cc1cc(C(=O)CSc2n[nH]c(-c3ccccc3F)n2)c(C)n1Cc1cccs1	–	–	-10.2	–	–	–	91.7	–
COc1ccc(-c2[nH]c3ccccc3c2SCCNC(=O)c2ccccc2)cc1	–	–	-9.6	–	–	–	117	0.14
O=C(c1cc2c(ccc3ccccc32)o1)N1CCCCC1	–	–	-9.1	–	–	–	84	–
CC(C)CCNCC(O)CON=C1c2ccccc2-c2ccccc21 (stereo not drawn)	–	-4.5	-8.8	–	–	–	104	–
Cc1ccc2oc(-c3cccc(NC(=O)c4ccc(Br)o4)c3)nc2c1	–	–	-10.8	–	–	–	105.3	–
COc1ccc(Br)cc1/C=N/NC(=O)c1nc(-c2ccccc2)n2c1CCCCC2	–	–	-12	–	–	6	113	0.14
CC(C)c1ccccc1-n1c(SCC(=O)c2ccc3c(c2)NC(=O)CO3)nc2ccccc2c1=O	–	–	-10.6	–	-7.4	6	115.0	0.149
CCOC(=O)c1sc2nc(CC(=O)OC)nc(NCc3ccc(F)cc3)c2c1C	–	–	–	–	–	–	·	·
CC(=O)NNC(=O)c1[nH]c2ccc(Cl)cc2c1-c1ccccc1	–	–	–	–	–	–	·	·
CCSc1nc2ccccc2n1Cc1cccc([N+](=O)[O-])c1	–	–	-8.75	–	–	–	94.7	–
Cn1c(=O)[nH]c(=O)c2c1nc(NN)n2CCOc1ccccc1	–	–	–	–	–	–	·	·
OC1(c2ccc(OC(F)F)cc2)CSC(=Nc2cccnc2)N1Cc1ccco1 (stereo not drawn)	–	–	-11	–	–	–	97	–
O=C(CS(=O)(=O)c1ccc(Cl)cc1)NCc1ccccc1	–	–	–	–	–	–	·	·
Cc1ccc(-c2cc(-c3ccc(C)o3)nc(N)c2C#N)cc1	–	–	-10.9	–	–	–	101.3	–
